Laboratory results as given in ChEMBL document CHEMBL1141098, “Molecular modeling of wild-type and D816V c-Kit inhibition based on ATP-competitive binding of ellipticine derivatives to tyrosine kinases” (J Med Chem, 2005).

What was measured:
[1] = molecular target: Mast/stem cell growth factor receptor Kit (Homo sapiens, UniProt P10721, D816V); assay: Inhibitory concentration against c-Kit D816V type expressed in recombinant baculovirus
Outline: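 Recombinant c-Kit D816V expressed in baculovirus-infected High Five cells (MOI 10, harvested 90 h), purified by ion exchange then Ni affinity chromatography. ELISA on poly-Glu/Tyr (1:4)-coated wells; 10 nM final enzyme in 10 mM MgCl2, 1 mM MnCl2, 1 mM vanadate, 20 mM HEPES pH 7.3, BSA; 15 min at 25 °C, EDTA stop. Anti-phosphotyrosine-HRP detection, OPD, absorbance 492 nm; IC50 from inhibition.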

[2] = molecular target: Mast/stem cell growth factor receptor Kit (Homo sapiens, UniProt P10721); assay: Inhibitory concentration against c-Kit wild type expressed in recombinant baculovirus
[3] = molecular target: Fibroblast growth factor receptor 3 (Homo sapiens, UniProt P22607); assay: Inhibitory activity against Fibroblast growth factor receptor 3
Outline: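 Commercially supplied FGFR3 enzyme. Value is the IC50 for inhibition of kinase activity.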

Sequence of Fibroblast growth factor receptor 3 (P22607 whole entry): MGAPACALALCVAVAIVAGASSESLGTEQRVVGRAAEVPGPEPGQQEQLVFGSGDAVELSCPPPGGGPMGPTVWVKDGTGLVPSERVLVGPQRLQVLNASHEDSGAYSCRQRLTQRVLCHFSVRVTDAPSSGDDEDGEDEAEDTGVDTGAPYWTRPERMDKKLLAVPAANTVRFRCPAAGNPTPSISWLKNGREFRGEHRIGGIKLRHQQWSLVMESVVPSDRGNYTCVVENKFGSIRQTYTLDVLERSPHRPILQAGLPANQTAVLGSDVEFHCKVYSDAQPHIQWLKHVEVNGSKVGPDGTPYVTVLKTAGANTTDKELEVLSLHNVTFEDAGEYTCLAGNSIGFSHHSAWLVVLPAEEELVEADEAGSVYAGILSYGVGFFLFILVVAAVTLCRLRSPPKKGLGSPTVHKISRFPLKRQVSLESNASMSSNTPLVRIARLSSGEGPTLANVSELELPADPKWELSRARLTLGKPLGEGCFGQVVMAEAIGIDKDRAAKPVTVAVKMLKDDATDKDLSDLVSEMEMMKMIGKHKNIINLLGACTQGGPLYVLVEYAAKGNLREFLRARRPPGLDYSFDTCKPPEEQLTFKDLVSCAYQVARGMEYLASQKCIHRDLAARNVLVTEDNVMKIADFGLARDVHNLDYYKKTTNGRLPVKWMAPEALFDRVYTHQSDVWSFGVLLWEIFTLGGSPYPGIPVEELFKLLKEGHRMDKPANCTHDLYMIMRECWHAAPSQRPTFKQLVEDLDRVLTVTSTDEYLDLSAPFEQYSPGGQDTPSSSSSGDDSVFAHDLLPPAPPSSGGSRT
Sequence of Mast/stem cell growth factor receptor Kit (Homo sapiens, UniProt P10721, D816V) (P10721 26-976 D816V limits assumed): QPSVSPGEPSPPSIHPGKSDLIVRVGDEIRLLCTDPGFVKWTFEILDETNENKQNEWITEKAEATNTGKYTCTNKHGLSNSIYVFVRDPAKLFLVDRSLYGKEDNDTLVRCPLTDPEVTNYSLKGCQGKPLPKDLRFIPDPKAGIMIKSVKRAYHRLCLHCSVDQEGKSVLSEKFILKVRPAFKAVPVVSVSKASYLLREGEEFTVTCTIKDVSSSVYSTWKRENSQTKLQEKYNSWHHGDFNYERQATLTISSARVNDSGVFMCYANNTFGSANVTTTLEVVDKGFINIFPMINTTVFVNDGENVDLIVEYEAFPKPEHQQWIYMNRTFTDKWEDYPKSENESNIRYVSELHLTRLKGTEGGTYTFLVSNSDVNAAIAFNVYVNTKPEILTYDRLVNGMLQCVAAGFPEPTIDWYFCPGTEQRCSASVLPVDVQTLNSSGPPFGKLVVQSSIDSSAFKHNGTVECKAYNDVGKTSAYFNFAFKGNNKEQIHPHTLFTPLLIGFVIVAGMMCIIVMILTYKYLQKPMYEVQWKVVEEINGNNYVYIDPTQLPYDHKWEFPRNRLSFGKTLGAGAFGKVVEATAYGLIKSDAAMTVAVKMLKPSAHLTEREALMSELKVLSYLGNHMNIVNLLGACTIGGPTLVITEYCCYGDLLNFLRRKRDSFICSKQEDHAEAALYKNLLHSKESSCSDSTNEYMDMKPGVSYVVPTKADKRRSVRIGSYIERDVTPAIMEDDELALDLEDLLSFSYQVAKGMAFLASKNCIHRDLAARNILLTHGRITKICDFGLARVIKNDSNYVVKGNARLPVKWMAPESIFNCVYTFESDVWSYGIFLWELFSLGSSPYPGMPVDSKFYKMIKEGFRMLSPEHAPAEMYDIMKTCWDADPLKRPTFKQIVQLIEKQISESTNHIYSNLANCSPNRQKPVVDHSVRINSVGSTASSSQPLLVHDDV
Sequence of Mast/stem cell growth factor receptor Kit (Homo sapiens, UniProt P10721) (P10721 whole entry): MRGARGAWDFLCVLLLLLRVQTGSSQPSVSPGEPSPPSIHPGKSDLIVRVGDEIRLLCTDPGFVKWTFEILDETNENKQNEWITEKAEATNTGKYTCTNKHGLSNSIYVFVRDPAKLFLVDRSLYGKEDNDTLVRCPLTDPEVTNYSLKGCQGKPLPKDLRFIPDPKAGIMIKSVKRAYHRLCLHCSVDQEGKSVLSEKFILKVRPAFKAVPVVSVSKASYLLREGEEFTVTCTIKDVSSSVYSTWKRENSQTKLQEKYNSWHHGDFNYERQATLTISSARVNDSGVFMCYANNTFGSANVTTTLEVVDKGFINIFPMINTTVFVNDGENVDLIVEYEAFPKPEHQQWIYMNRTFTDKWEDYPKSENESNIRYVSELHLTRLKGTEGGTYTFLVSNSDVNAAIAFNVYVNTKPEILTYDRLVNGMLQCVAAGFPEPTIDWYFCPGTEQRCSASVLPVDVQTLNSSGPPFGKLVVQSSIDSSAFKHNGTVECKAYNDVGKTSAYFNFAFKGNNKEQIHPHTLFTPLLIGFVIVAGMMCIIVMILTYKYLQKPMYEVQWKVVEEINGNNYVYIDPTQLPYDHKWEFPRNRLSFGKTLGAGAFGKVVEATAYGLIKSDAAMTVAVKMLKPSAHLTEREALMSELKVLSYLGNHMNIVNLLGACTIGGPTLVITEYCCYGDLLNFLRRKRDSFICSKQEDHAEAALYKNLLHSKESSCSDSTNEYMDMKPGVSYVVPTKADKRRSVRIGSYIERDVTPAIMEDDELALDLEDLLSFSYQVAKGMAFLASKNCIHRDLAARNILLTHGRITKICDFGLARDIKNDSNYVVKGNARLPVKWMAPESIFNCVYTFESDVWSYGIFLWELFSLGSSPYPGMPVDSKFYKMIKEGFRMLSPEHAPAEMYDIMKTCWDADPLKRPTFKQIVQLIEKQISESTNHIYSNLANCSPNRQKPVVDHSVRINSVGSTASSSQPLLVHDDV

Row | Compound | IC50 [1] [nM] | IC50 [2] [nM] | IC50 [3] [nM]
1 | Cc1c2cc[n+](C)cc2c(C)c2c1[nH]c1ccc(O)cc12 | 400 | 400 | 500
2 | Cc1c2ccncc2c(C)c2c1[nH]c1ccc(Br)cc12 | > 10000 | > 10000 | 
3 | CCN(CC)CC[n+]1ccc2c(C)c3[nH]c4ccc(O)cc4c3c(C)c2c1 | 300 | 450 | 
4 | CCN(CC)CCCNc1nccc2c(C)c3[nH]c4ncccc4c3cc12 | 1900 | 2300 | 
5 | COc1ccc2[nH]c3c(C)c4ccncc4c(C)c3c2c1 | 600 | 800 | 
6 | Cc1c2ccncc2c(C)c2c1[nH]c1ccc(O)cc12 | 400 | 400 | 400
7 | CCN(CC)CCCNc1nccc2c(C)c3[nH]c4ccc(OC)cc4c3cc12 | 2000 | 2500 | 
8 | CCN(CC)CCCNc1nccc2c(C)c3[nH]c4ccc(O)cc4c3c(C)c12 | 1200 | 1400 | 
9 | CCN(CC)CCCNc1nccc2c(C)c3c(c(C)c12)c1cc(O)ccc1n3C | 3600 | 2500 | 1400
10 | Cc1c2ccncc2c(C)c2c1[nH]c1ccccc12 [ELLIPTECINE] | > 10000 | > 10000 | 
